We go through four compounds from ChEMBL document CHEMBL1146073, “A pyridazine series of alpha2/alpha3 subtype selective GABA A agonists for the treatment of anxiety” (J Med Chem, 2006).

As a reminder, the Ki is the equilibrium dissociation constant of an inhibitor or competing ligand from its target. As a reminder, the clearance is the rate of elimination divided by the concentration. One may read the half-life as the time in which the quantity being followed falls by half. For orientation: bioavailability means the share of a dose that reaches the circulation, judged against a reference dose that is usually intravenous.

Each structure is given as a SMILES string.

Data set [1] in a line: Stability in dog assessed as liver microsomal turnover. The data set is classed as ADME, Canis lupus familiaris. The settings on record: liver microsomes, read-out: Stability. In short, it runs like this:
(§1)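 Test compound at 1 µM, with diazepam as control, incubated 0.25 h with pooled liver microsomes at 0.5 mg/mL protein. Compound remaining quantified by LC/MS/MS. Turnover is the mean of three determinations.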
(Liver microsomes are vesicles of endoplasmic reticulum, rich in cytochrome P450 enzymes.)

Data set [2] deals with T1, GABA-A receptor; alpha-2/beta-3/gamma-2 (Homo sapiens, UniProt P18507+P28472+P47869).
T1 sequence (P18507 whole entry): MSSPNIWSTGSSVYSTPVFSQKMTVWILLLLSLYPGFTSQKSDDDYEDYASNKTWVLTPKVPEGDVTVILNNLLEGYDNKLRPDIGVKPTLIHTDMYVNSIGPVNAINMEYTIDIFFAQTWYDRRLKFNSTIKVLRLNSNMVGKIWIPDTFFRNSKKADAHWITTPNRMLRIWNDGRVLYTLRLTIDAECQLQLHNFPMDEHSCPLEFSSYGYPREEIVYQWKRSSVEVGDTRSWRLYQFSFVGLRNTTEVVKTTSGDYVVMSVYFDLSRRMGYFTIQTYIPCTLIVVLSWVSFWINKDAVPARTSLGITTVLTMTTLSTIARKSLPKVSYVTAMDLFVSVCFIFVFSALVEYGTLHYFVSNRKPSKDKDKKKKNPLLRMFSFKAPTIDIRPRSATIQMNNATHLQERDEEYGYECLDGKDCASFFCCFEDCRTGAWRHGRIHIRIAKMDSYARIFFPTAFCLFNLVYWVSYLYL
T1 sequence (P28472 whole entry): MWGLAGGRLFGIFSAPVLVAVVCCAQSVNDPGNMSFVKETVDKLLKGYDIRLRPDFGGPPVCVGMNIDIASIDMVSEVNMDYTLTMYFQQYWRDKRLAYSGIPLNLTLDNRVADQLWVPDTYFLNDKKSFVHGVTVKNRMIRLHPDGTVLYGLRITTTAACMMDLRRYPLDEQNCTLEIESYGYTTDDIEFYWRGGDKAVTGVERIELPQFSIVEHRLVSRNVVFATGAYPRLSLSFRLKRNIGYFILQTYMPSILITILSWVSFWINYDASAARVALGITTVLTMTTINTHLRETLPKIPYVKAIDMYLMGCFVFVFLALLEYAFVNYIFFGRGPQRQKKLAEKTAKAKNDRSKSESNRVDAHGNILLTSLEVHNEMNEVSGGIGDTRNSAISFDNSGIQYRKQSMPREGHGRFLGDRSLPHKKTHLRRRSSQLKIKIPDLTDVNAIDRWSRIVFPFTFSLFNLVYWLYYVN
T1 sequence (P47869 whole entry): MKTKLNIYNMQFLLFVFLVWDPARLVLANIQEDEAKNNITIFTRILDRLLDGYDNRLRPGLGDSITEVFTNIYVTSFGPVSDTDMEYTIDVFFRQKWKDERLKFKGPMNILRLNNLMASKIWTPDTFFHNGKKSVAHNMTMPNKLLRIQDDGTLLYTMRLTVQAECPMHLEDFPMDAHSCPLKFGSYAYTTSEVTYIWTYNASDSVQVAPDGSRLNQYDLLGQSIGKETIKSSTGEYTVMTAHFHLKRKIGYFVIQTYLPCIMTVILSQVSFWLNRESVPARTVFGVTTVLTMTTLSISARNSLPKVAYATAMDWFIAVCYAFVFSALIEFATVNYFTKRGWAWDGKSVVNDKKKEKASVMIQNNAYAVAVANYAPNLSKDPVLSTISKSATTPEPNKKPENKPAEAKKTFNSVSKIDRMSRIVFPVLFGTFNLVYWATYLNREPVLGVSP
The experiment in a line: Displacement of [3H]Ro-151788 from recombinant human GABA-Aalpha2 receptor plus beta3gamma2. Type of data set: protein-complex assay. An outline of the steps: (§2)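 Benzodiazepine-site binding on stably transfected αxβ3γ2 receptors (x = 1, 2, 3 or 5). Inhibition curves run with [3H]Ro15-1788 at roughly twice its Kd. Ki derived by Cheng-Prusoff equation. Mean of three to six determinations.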
(Displacement assays read how much labelled ligand stays bound in the presence of the test substance.)

Data set [3] concerns the target GABA-A receptor; alpha-5/beta-3/gamma-2 (Homo sapiens) (UniProt P18507+P28472+P31644). The experiment in a line: Efficacy against recombinant human GABA-Aalpha5 plus beta-3-gamma-2 expressed in L(tk-) cells by whole cell patch clamp method relative to chlordiazepoxide. Type of data set: functional, cell-based. An outline of the steps: (§3)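 Whole-cell patch clamp on αxβ3γ2 receptors stably expressed in L(tk-) cells, measuring the effect on current evoked by an EC20-equivalent of GABA. Reported relative to full agonist chlordiazepoxide (=1.0), or as direct percent modulation of the EC20 control, with inverse agonism given as percent. Mean of at least four independent experiments.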
For orientation: The patch-clamp technique gives a direct electrical read-out from membranes.

Data set [4] can be described thus: Stability in rat assessed as liver microsomal turnover. Type of data set: ADME, Microsome. To be noted: liver microsomes, read-out: Stability. In short, it runs like this: as §1
For data set [5], the target named is T2, GABA-A receptor; alpha-5/beta-3/gamma-2 (Homo sapiens, UniProt P18507+P28472+P31644).
T2 sequence (P18507 whole entry): T1 sequence (P18507 whole entry)
T2 sequence (P28472 whole entry): T1 sequence (P28472 whole entry)
T2 sequence (P31644 whole entry): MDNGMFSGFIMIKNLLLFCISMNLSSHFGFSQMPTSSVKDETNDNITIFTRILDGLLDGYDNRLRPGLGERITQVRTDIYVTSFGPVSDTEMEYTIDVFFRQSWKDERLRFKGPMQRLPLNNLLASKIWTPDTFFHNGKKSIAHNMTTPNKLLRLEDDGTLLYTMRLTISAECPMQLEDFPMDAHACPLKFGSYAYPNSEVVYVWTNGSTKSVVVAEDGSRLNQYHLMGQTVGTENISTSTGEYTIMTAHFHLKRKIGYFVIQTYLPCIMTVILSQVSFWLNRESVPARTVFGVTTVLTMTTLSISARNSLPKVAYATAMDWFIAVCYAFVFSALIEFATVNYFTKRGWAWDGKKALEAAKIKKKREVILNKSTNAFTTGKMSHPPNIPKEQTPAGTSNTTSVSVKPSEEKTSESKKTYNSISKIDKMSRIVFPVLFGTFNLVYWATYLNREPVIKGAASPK
The experiment in a line: Displacement of [3H]Ro-151788 from recombinant human GABA-Aalpha5 receptor plus beta3gamma2. Type of data set: protein-complex assay. An outline of the steps:
as §2

Data set [6] deals with GABA-A receptor; alpha-1/beta-3/gamma-2 (Homo sapiens) (UniProt P14867+P18507+P28472). The experiment in a line: Efficacy against recombinant human GABA-Aalpha1 plus beta-3-gamma-2 expressed in L(tk-) cells by whole cell patch clamp method. The data set is classed as functional, cell-based. In short, it runs like this: as §3
Data set [7] can be described thus: Plasma clearance in dog. The data set is classed as ADME, organism-based, Canis lupus familiaris. An outline of the steps:
(§4)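 Pharmacokinetics from six animals per species: three dosed iv and three dosed po.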

Data set [8] can be described thus: Half life in dog. The data set is classed as ADME, organism-based, Canis lupus familiaris. The settings on record: in vivo. An outline of the steps:
as §4

Data set [9] in a line: Oral bioavailability in Rhesus monkey. The settings on record: in vivo. The data set is classed as ADME, organism-based, Macaca mulatta. An outline of the steps: as §4
A short description of data set [10]: Oral bioavailability in rat. The data set is classed as ADME, organism-based. To be noted: in vivo. In short, it runs like this: as §4
The nature of data set [11]: Oral bioavailability in dog. The data set is classed as ADME, organism-based, Canis lupus familiaris. The settings on record: in vivo. An outline of the steps:
as §4

Data set [12] concerns the target GABA-A receptor; anion channel (Rattus norvegicus) (UniProt O09028+P15431+P18506+P18508+P19969+P20236+P23574+P23576+P28471+P28473+P30191+P62813+P63079+P63138+Q91ZM7+Q9ES14). The experiment in a line: Receptor occupancy in vivo by displacement of [3H]Ro-151788 binding from GABA-A receptor in rat at 0.3 mg/kg, po. The data set is classed as functional, organism-based. Set-up: dose 0.3 mg/kg. In short, it runs like this: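 Rat in vivo occupancy measured by [3H]Ro 15-1788 binding after oral dosing. Rats taken as a subgroup after the plus-maze trial, i.e. 30 min post-dose or later. ED50 derived from dose-dependent occupancy. Mean ± SEM, n = 5-10/group.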

The nature of data set [13]: Plasma clearance in rat. The data set is classed as ADME, organism-based. In short, it runs like this: as §4

Take `Fc1cnc(-c2cc(-c3cnnc(-c4c(F)cc(F)cc4F)c3)ccc2F)c(F)c1`: the metabolised is 0% in data set [1] and 4% in [4]. The Ki in [2] came to 4.6 nM; in data set [5], 5.1 nM. Moreover, the Efficacy in data set [3] was 0.14; in data set [6], -9%.
For `Fc1cnc(-c2cc(-c3cnnc(-c4c(F)cncc4F)c3)ccc2F)c(F)c1`, the figures for the clearance in data set [7] and in [13] were 17 mL/min/kg and 59 mL/min/kg, respectively. For the same compound, the results for the metabolised in data set [1] and in data set [4] were 4% and 5%, respectively. The same compound gave a half-life in [8] of 3.9 h. Further, the bioavailability came out at 46% in data set [9], 50% in [10] and 72% in data set [11]. In data set [12], this compound returned an Activity of 56%. In addition, the Ki in data set [5] is 6 nM. Also, the Efficacy in data set [6] was -3%.
In the case of `Fc1cnc(-c2cc(-c3ccc(F)c(-c4ncc(F)cc4F)c3)cnn2)c(F)c1`, the clearance turned out to be 3.9 mL/min/kg in [7] and 1.3 mL/min/kg in data set [13]. Besides, the metabolised in data set [1] came to 8%; in [4], 3%. Also, the Ki in [2] was found to be 10.9 nM; in data set [5], 12.1 nM. The Efficacy was 0.01 in data set [3] and -7% in data set [6]. Besides, in [8], the half-life is 15 h. Moreover, the bioavailability in data set [10] was found to be 88%; in data set [11] it was 40%.
As to `Fc1cnc(-c2cc(-c3ccc(F)c(-c4ncccc4F)c3)cnn2)c(F)c1`, the results for the Efficacy in data set [3] and in data set [6] were 0.4 and -0.8%, respectively. The compound also had a bioavailability in data set [10] of 100%. Further, the metabolised in data set [4] is less than 5%. Also, the Ki in data set [5] amounted to 2.8 nM. Moreover, in [13], the clearance stood at 3 mL/min/kg.
